# hIAP block = human IAP inhibitors, primary screen, biochemical, luminescence, uHTS; Intestinal-type alkaline phosphatase (Homo sapiens), P09923; purified IAP, CDP-Star luminescence, 30 min; inhibition, % at 10 µM; actives 0.12% (n = 330,000); AID 2544, 2010;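 active means inhibition reaching a set limit with compound at 10 µM in the primary screen, cut at about 35% in these data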;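 further: plate controls were DMSO wells with enzyme for no effect and no-enzyme buffer wells for full effect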
# Target sequence (P09923 whole entry, looked up): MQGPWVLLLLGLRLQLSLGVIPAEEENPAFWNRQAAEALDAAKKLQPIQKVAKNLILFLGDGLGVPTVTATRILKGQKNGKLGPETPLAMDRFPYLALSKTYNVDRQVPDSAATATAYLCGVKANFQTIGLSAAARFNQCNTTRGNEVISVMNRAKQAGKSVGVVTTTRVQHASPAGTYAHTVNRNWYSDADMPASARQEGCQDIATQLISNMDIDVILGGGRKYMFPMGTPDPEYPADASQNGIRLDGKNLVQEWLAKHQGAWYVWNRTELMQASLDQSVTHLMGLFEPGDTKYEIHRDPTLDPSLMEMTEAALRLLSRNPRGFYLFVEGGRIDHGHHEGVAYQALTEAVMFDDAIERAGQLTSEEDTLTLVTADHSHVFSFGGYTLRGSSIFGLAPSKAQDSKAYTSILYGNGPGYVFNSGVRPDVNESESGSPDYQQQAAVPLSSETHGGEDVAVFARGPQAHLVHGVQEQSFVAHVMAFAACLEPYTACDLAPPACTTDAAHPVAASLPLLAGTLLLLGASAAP
# hIAP act = human IAP activators, primary screen, biochemical, luminescence, uHTS | Intestinal-type alkaline phosphatase (Homo sapiens), P09923 | purified human IAP, CDP-Star luminescence, 30 min; stronger effect = higher value; 1 = vehicle-only enzyme, 0 = enzyme-free background | activation factor at 10 µM | actives 0.16% (n = 330,000);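 active means activation factor of the enzyme at least 2-fold when tested at 20 µM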
# bIAP inhibitor = bovine intestinal alkaline phosphatase inhibitors, primary screen, selectivity assay for TNAP inhibitor project, biochemical, bovine IAP, CDP-star luminescence | purified bovine IAP, 30 min | 190,000 tested, under 10 active | inhibition, % at 20 µM;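 active means over 50% inhibition of intestinal alkaline phosphatase at 20 µM in the single-dose screen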
#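 test system = bovine IAP enzyme | medium = DEA buffer 100 mM, pH 9.8, with MgCl2 1.0 mM, ZnCl2 0.02 mM | detection = luminescence | dosing = single compound dose of 20 µM, 2% DMSO final | incubation = 30 min reaction at room temperature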
# bIAP activator = bovine intestinal alkaline phosphatase activators, primary screen, biochemical, bovine IAP, CDP-star luminescence; alkaline phosphatase, intestinal [Bos taurus]; purified bovine IAP, 30 min; stronger effect = higher value; fold of DMSO-control signal, blank-subtracted; AID 1016, 2008; activation factor at 20 µM; actives 0.17% (n = 200,000);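 active means activation factor of 2 or more at 20 µM, a signal rise over negative controls twice the positive control's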
# mIAP block = inhibitors of mouse IAP, primary screen, biochemical, luminescence, uHTS. actives 0.2% (n = 330,000). purified mouse IAP, CDP-Star luminescence, 30 min. intestinal alkaline phosphatase [Mus musculus]. inhibition, % at 10 µM. AID 2806, 2010;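 active means inhibition of at least 40% at 10 µM in the primary screen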;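 further: plate controls were DMSO with enzyme for no effect and no enzyme wells for full effect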
# mIAP act = activators of mouse IAP, primary screen, biochemical, luminescence, uHTS. intestinal alkaline phosphatase [Mus musculus]. muIAP, CDP-Star luminescence, 30 min; stronger effect = higher value; 1 = vehicle-only enzyme signal, 0 = enzyme-free wells. activation factor at 10 µM. actives 0.24% (n = 330,000). AID 2805, 2010;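 active means activation factor of at least 2 at 20 µM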
#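 Assay system: mouse IAP enzyme / Compound: DMSO-dissolved test compounds / Timing: 30 min, room temperature / Measured by: luminescence from enzymatic CDP-Star hydrolysis / Control set: DMSO-only wells, enzyme-free buffer wells as negative control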
# mIAP inh conf = inhibitors of mouse IAP, confirmation, biochemical, luminescence, single concentration. shares compounds with mIAP block. inhibition, % at 10 µM. actives 4.7% (n = 11,000). purified mouse IAP, CDP-Star luminescence, 30 min. AID 434971, 2010;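 active means inhibition of at least 40% at 10 µM in either of the two replicates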;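 further: plate controls were DMSO wells with enzyme for no effect and buffer wells lacking enzyme for full effect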
# * = called active by the depositor; i = inactive; / = no result shown. Only some compounds are listed: those with a hit (about 0.79% of all), similar ones and a draw of the others.
SMILES,hIAP block,hIAP act,bIAP inhibitor,bIAP activator,mIAP block,mIAP act,mIAP inh conf
O=C(NCCCO)c1ccc2nc(-c3ccco3)c(-c3ccco3)nc2c1,/,/,-25.2,1.3,/,/,/
COc1ccc(NC(=O)NC2(C)CCS(=O)(=O)C2)cc1 (stereo unspecified),-2.3,1.02,/,/,-7.5,1.07,/
CC1CCCC(NC(=O)CN2CCN(S(=O)(=O)c3cccs3)CC2)C1C (stereo unspecified),4.2,0.958,/,/,-3.1,1.03,/
CC(=O)Nc1ccc(S(=O)(=O)N2CCN(c3nc4ccccc4n3CC(C)C)CC2)cc1,1.6,0.984,/,/,-23.7,1.24,/
CCn1cc(CN2CCN(CCC(C)C)C(CCO)C2)c2ccccc21 (stereo unspecified),-16.5,1.17,/,/,7.7,0.923,/
Cc1nc2ccc(NC(=O)c3ccc([N+](=O)[O-])cc3)cc2[nH]1,-29.9,1.3,/,/,-5.4,1.05,/
Cc1ccc(NC(=O)CN(C)S(=O)(=O)c2ccc3[nH]c(=O)oc3c2)c(C)c1,5.5,0.945,/,/,62.6*,0.374,88.2*
COc1cc(C=C2C(=O)c3ccccc3C2=O)ccc1O,31.6,0.684,/,/,27.0,0.73,/
O=C(CSCc1cnn(-c2ccccc2)c1-n1cccc1)NCc1cccnc1,4.6,0.954,-34.3,1.3,-2.5,1.02,/
Cn1cccc1C(=O)OCc1cc(Cl)cc2c1OCOC2,-6.9,1.07,-1.3,1,6.2,0.938,24.1*
CC(C)OC(=O)/C(C#N)=C/c1ccc(-c2ccc(SC(F)F)cc2)o1,-4.0,1.04,-0.1,1,13.4,0.866,/
CCOC(=O)NNc1ccc2nonc2c1[N+](=O)[O-],8.1,0.919,/,/,43.4*,0.566,43.6*
N#CC(C#N)=C(N)/C(C#N)=C/c1cc(O)c(O)c(O)c1,3.2,0.968,/,/,70.5*,0.295,65.6*
Cc1cc2nc(C)n(CCCNC(=O)Nc3cccc4ccccc34)c2cc1C,-13.7,1.14,-167.3,2.7*,-155.5,2.56*,-118.3
NS(=O)(=O)c1cc(C(=O)NC2CCSc3ccccc32)ccc1Cl (stereo unspecified),9.4,0.906,/,/,71.5*,0.285,84.0*
O=C(CN1C(=O)c2ccccc2S1(=O)=O)c1ccc(O)c(O)c1,-4.4,1.04,/,/,52.7*,0.473,57.1*
COC(=O)/C(C#N)=C/c1ccc(-c2ccc(S(N)(=O)=O)cc2)o1,7.3,0.927,/,/,63.8*,0.362,78.6*
COc1cc(/C=C/C(=O)CC(=O)/C=C/c2ccc(O)c(OC)c2)ccc1O,/,/,2.2,1,57.9*,0.421,49.4*
CC(=O)NCc1ccc(-c2csc(NC(=O)CCc3nc4ccccc4c(=O)[nH]3)n2)s1,-2.0,1.02,/,/,45.5*,0.545,44.8*
C[C@@H]1O[C@@H](Oc2c(-c3cc(O)c(O)c(O)c3)oc3cc(O)cc(O)c3c2=O)[C@H](O)[C@H](O)[C@H]1O,-10.7,1.11,-14.6,1.1,12.7,0.873,/
Cc1ccc(N2C(=O)/C(=C/c3ccco3)SC2=S)cc1,5.2,0.948,13.1,0.9,48.9*,0.511,60.5*
O=C1/C(=C\c2ccco2)SC(=S)N1C1CCCCC1,14.7,0.853,/,/,40.2*,0.598,51.7*
Cc1nc(N)sc1-c1csc(Nc2ccc(S(N)(=O)=O)cc2)n1,-9.9,1.1,/,/,66.9*,0.331,68.1*
CCOc1ccc(CN(C)C(=O)c2ccc(NC(=O)CC3SC(N4CCCC4)=NC3=O)cc2)cc1 (stereo unspecified),-15.8,1.16,/,/,-4.5,1.04,/
CC(=O)CSc1nc2ccccc2s1,0.2,0.998,2.7,1,0.3,0.997,/
SMILES,hIAP block,hIAP act,bIAP inhibitor,bIAP activator,mIAP block,mIAP act,mIAP inh conf
O=C(Nc1cccc(Cl)c1)C1CCCCC1,1.0,0.99,/,/,-0.6,1.01,/
Cc1ccc(OCCNS(=O)(=O)c2ccc(N3CCCC3=O)cc2)cc1C,-7.8,1.08,-1.9,1,7.5,0.925,/
COc1cc(/C=N/NC(=O)c2cc(O)cc(O)c2)ccc1OC(=O)c1ccccc1,6.2,0.938,/,/,49.8*,0.502,57.1*
Cc1ccc(CN(C(=O)N2CCN(C)CC2)S(=O)(=O)c2ccc(C)cc2)cc1,5.2,0.948,/,/,3.5,0.965,/
Cc1onc(-c2ccccc2)c1CNC(=O)Nc1ccc(C(F)(F)F)cc1,-23.0,1.23,/,/,-306.3,4.06*,-99.1
O=C1CN(C(=O)Cn2ncc(Cl)c(Cl)c2=O)c2ccccc2N1,/,/,30.9,0.7,/,/,/
CC1=C(C#N)C(=O)NC(=O)/C1=C/c1ccc(-c2ccc(S(N)(=O)=O)cc2)o1,16.5,0.835,-3.5,1,54.0*,0.46,70.0*
O=C(Nc1ccccc1)Nc1csc2ccccc12,-3.5,1.03,/,/,-223.3,3.23*,-107.6
O=C(N/N=C/c1cc2c(cc1[N+](=O)[O-])OCO2)c1ccccn1,-0.2,1,/,/,40.0*,0.6,58.2*
O=C(/C=C/c1ccc(O)c(O)c1)OC(Cc1ccc(O)c(O)c1)C(=O)O (stereo unspecified),31.3,0.687,/,/,77.0*,0.23,78.3*
Cc1cc2nc3ccc(N(C)C)cc3nc2cc1N,-1.7,1.02,/,/,56.9*,0.431,65.0*
O=[N+]([O-])c1c(NCc2ccco2)ccc2nonc12,14.4,0.856,/,/,41.3*,0.587,51.1*
C[C@H](CO)N1C[C@H](C)[C@@H](CN(C)S(=O)(=O)c2ccccc2)Oc2ccc(NC(=O)Nc3ccccc3)cc2C1=O,4.3,0.957,/,/,-215.6,3.16*,-162.5
O=C1c2ccc(Cl)cc2S(=O)(=O)c2cccc(C(=O)N3CCC(Cc4ccccc4)CC3)c21,-11.8,1.12,/,/,11.3,0.887,/
Oc1ccc(Br)cc1-c1cc(-c2ccco2)[nH]n1,-14.1,1.14,0.4,1,24.2,0.758,/
COc1cc(/C=C/C(=O)O)ccc1O,3.0,0.97,/,/,1.7,0.983,/
NS(=O)(=O)c1ccc(-c2ccc(/C=C3\NC(=S)NC3=O)o2)cc1,-1.0,1.01,/,/,89.7*,0.103,76.9*
Cc1cccc(NC(=O)C(Cc2ccccc2)c2nn[nH]n2)c1C (stereo unspecified),18.1,0.819,/,/,-3.9,1.04,/
CS(=O)(=O)N(CC(=O)N1CCC(C(N)=O)CC1)c1cc(C(F)(F)F)ccc1Cl,-15.4,1.15,3.3,1,3.7,0.963,/
